DENV2 CPE – protects cells from dengue virus 2 cytopathic effect | DENV2-infected cells, cytopathic effect rescue, plate reader | CPE inhibition, % at 9.99 µM | AID 651640 | hit rate 1.7% among 350,000; in the data active = CPE inhibition above about 20%, passing the limit was not always enough; inconclusive = no clear call, values can overlap the other calls; tested in BHK-21 cells
E-selectin induc – E-selectin induction on HUVECs. P16581. HUVEC E-selectin immunofluorescence imaging; normalized: neutral wells 0, TNF-alpha wells 100. activation, % at 7.58 µM. hit rate 0.37% among 260,000;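 active = mean E-selectin-positive cell signal at least 10% of the positive control, reached in at least 60% of replicates, without over 20% cell loss; inconclusive = no rule given, readout overlaps actives, possibly toxicity-flagged; inactive = the rest, including those meeting only one limit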
Target sequence (P16581 whole entry, looked up): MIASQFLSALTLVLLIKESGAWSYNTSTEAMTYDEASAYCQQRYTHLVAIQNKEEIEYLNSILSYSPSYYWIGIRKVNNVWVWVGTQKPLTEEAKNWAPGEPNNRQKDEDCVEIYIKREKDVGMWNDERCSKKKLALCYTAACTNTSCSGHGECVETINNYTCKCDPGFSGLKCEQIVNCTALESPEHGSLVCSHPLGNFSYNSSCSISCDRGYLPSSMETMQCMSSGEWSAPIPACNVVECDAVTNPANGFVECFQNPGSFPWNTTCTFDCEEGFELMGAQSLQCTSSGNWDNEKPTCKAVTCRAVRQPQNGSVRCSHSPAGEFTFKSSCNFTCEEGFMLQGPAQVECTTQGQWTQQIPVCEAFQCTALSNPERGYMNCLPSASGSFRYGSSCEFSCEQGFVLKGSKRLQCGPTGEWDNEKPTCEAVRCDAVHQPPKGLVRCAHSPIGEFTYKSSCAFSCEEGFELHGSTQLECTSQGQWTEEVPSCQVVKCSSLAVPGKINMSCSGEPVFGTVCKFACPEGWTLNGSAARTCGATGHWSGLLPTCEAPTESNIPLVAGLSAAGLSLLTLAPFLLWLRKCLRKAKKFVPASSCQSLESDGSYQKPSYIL
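Read-out: % PE-positive cells | Test system: HUVEC | Doses: One compound dose added by pin transfer | Buffer or medium: EGM-2 over gelatin coat | Signal: Immunofluorescence imaging | Benchmarks: TNF-alpha, DMSO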
XiGFP reactiv – reactivates the inactive X chromosome in mouse fibroblasts; XiGFP mouse fibroblasts, % GFP-positive cells imaging, 3 d; cells co-treated with 5-aza-dC sensitizer; scaled so ellipticine positive control = 100%; activation, % at 7.58 µM; hit rate 0.055% among 360,000; AID 743238;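 active = mean normalized replicate activation at least 10% and every replicate at or above 10%; inconclusive = only one of the two criteria met; inactive = mean below 10% and not all replicates reach 10%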
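Material: XiGFP fibroblasts, SV40-immortalized; Buffer or medium: DMEM containing 5-aza-dC; Compound dosing: single point; Times: 3 days compound exposure.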
C2C12 statin – protects C2C12 myotubes from simvastatin toxicity | hit rate 0.78% among 330,000 | ATP luminescence, 48 h; scaled: DMSO 0, geranylgeraniol control 100 | rescue of ATP level, % at 7.49 µM;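 active = mean ATP rescue above about 67%, or every replicate alone reaching that limit, limit read from the data, passing the limit was not always enough; inconclusive = no clear call, values can overlap the other calls; inactive = mean under the limit and some replicate under it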;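 also: myotubes were challenged with 10 µM simvastatin during compound exposure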
FGF22 binding – shifts melting point of recombinant human FGF22. activity (Tm shift, normalised), % at 9.99 µM. hit rate 1.5% among 340,000. recombinant FGF22 thermal shift, SYPRO orange fluorescence; percent of sucrose octasulfate shift, DMSO zero. Q9HCT0. AID 651658;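 active = mean Tm shift, scaled 0 neutral to 100 positive control, at about 1.3% or above, every replicate too, limit read from the data; inconclusive = no clear call, values can overlap the other calls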
PglD inh – blocks C. jejuni PglD acetyltransferase activity | purified PglD enzyme, DTNB colorimetric CoA detection | inhibition, % at 12.5 µM | hit rate 0.098% among 360,000; in the data active = inhibition above about 16%, passing the limit was not always enough; inconclusive = no clear call, values can overlap the other calls
A number is an active result; n = inactive; u = inconclusive; x = not tested or not shown. In the library only some 3.3% were active in any assay of this set; here they are far more common.

SMILES | DENV2 CPE | E-selectin induc | XiGFP reactiv | C2C12 statin | FGF22 binding | PglD inh
C[C@@H]1CN([C@H](C)CO)C(=O)c2cccc(NC(=O)CCCCCC(=O)Nc3ccccc3N)c2O[C@@H]1CN(C)C(=O)Nc1ccc(C(F)(F)F)cc1 | n | x | n | x | n | x
C=CCNC(=O)[C@H]1[C@@H]2C(=O)O[C@@H](c3ccccc3)[C@@H](c3ccccc3)N2[C@@H](c2ccc(O)cc2)[C@]12C(=O)N(C(=O)OCCOC)c1ccc(C#CCC(C(=O)OC)C(=O)OC)cc12 | n | x | x | x | 18 | n
Cc1ccc(S(=O)(=O)Nc2ccc3c(c2)CC(=O)N([C@@H](C)CO)C[C@H](C)[C@H](CN(C)C(=O)NC(C)C)O3)cc1 | n | n | n | n | n | n
CCCNC(=O)N1[C@H](CO)[C@H](c2ccc(C3=CCCCC3)cc2)[C@@H]1CNC(C)C | n | n | n | x | x | x
CC(C)OC(=O)C1CC(C)(O)C(=O)C(C(=O)OC(C)C)C1c1ccc([N+](=O)[O-])cc1 (stereo not given) | x | x | n | x | 43 | x
CN(C)c1ccc(C=c2c3ccccc3n3c2c2c([n+]3C)CCCC2)cc1 | n | 68.3 | n | n | n | x
COc1ccc(S(=O)(=O)Nc2ccc3c(c2)C(=O)N([C@H](C)CO)C[C@@H](C)[C@@H](CN(C)S(=O)(=O)c2cn(C)cn2)OCCCC[C@H](C)O3)cc1 | 53 | n | n | x | n | n
COc1ccc(S(=O)(=O)N(C)C[C@H]2Oc3ccc(NS(=O)(=O)c4cn(C)cn4)cc3C(=O)N([C@H](C)CO)C[C@H]2C)cc1 | x | n | n | x | x | x
CCCn1c2c(c(O)c(C(=O)NCc3ccccc3)c1=O)CCCC2 | x | x | x | n | x | n
Cc1noc(C)c1S(=O)(=O)Nc1ccc2c(c1)C(=O)N([C@H](C)CO)C[C@H](C)[C@H](CN(C)C(=O)CCC(F)(F)F)OCCCC[C@@H](C)O2 | 71.9 | n | n | x | n | n
CNC(=O)c1ccccc1S(=O)(=O)c1ccccc1C#N | x | x | x | 101 | x | n
C[C@@H]1CN([C@@H](C)CO)C(=O)c2cc(NC(=O)Cn3cnnn3)ccc2O[C@H]1CN(C)Cc1ccc(Oc2ccccc2)cc1 | n | 48 | n | n | n | n
CCNC(=O)[C@@H]1[C@@H](CO)[C@@H]2Cn3c(cccc3=O)[C@@H]2N1CC1CCCCC1 | x | n | n | n | x | n
CCC(=O)Nc1ccc2c(c1)OC[C@H](C)N(C(=O)CC)C[C@H](C)[C@@H](OC)CN(C)C2=O | 35 | n | n | x | x | x
O=C(C[C@H]1C=C[C@H](NC(=O)Nc2ccc(F)cc2)[C@H](CO)O1)NCc1cccc(F)c1 | n | n | n | n | n | n
O=C(N/N=C/c1ccsc1)C1CC1 | n | x | n | x | 43 | x
CCC(C(=O)N(C(C)C)C(C)C)c1ccccc1 (stereo not given) | n | n | n | 130.4 | n | n
CCCNC(=O)N1CC2(C1)[C@H](c1ccccc1)[C@@H](CO)N2C(=O)CC1CC1 | n | n | n | x | n | x
COc1ccccc1-c1ccc([C@H]2[C@H](CO)N3CCCCN(C(=O)NC4CCCC4)C[C@@H]23)cc1 | n | n | n | n | n | n
O=C(c1cccc(F)c1)N1CC2(C1)[C@H](c1ccccc1)[C@H](CO)N2C(=O)C1CC1 | 34 | n | n | x | n | x
CCC1=C(OC(=O)N(CC)CC)N2C(=O)OC(=NCCc3c[nH]c4ccccc34)[C@]2(C)[C@H]2C1=CC[C@H]1C(=O)N(CC(=O)OC)C(=O)[C@H]12 | x | n | n | n | x | n
CCNC(=O)CC(=O)Nc1ccccc1C(=O)O | x | x | x | n | x | n
Cc1ccc(S(=O)(=O)N2C[C@H]3[C@H]4C(=O)N(c5ccccc5)C(=O)[C@H]4C[C@H](OC(=O)NCc4ccccc4)[C@@]3(O)C2)cc1 | n | n | n | n | 43 | n
CC(=O)Nc1ccc(NC(=S)Nc2ccccc2)cc1 | x | x | x | x | x | n
C[C@@H]1CN([C@H](C)CO)C(=O)c2cc(NS(=O)(=O)c3cccs3)ccc2O[C@@H](C)CCCCO[C@@H]1CN(C)S(=O)(=O)c1cn(C)cn1 | n | n | n | n | n | n
SMILES | DENV2 CPE | E-selectin induc | XiGFP reactiv | C2C12 statin | FGF22 binding | PglD inh
COc1ccc(C2CC(=O)Oc3c(C(CCN4CCCCC4)c4ccc(N(C)C)cc4)c(OC)cc(OC)c32)cc1 (stereo not given) | n | x | n | 121.2 | n | n
Cc1cc(C)c(NC(=O)Nc2ccc3c(c2)OCO3)c(C)c1 | n | n | n | n | n | n
COc1cccc(-c2ccc([C@@H]3[C@H]4CN(C(=O)c5ccncc5)CC(=O)N4[C@H]3CO)cc2)c1 | n | n | n | x | x | x
Cc1ccc(S(=O)(=O)N(C)C[C@H]2OCCCC[C@@H](C)Oc3ccc(NS(=O)(=O)c4ccc(Cl)cc4)cc3C(=O)N([C@@H](C)CO)C[C@@H]2C)cc1 | n | n | n | n | n | n
C[C@@H]1CN([C@H](C)CO)C(=O)c2cc(NC(=O)c3ccncc3)ccc2O[C@@H](C)CCCCO[C@H]1CN(C)C(=O)Nc1ccc(F)cc1 | 26.4 | n | n | x | n | n
CCOC(=O)N1CCN(C(=O)CSc2ccc3nnc(-c4ccccn4)n3n2)CC1 | n | n | n | x | n | n
COc1cccc(CC(NC(C)=O)C(=O)NC2CCN(c3nc(C)cc(C)c3C#N)CC2)c1 (stereo not given) | x | x | x | 117.8 | x | n
COc1ccc(N2C(=O)CSC23C(=O)Nc2ccccc23)cc1 (stereo not given) | x | x | x | 110 | x | n
C[C@@H]1CN([C@@H](C)CO)C(=O)c2cc(NC(=O)Nc3ccc(C(F)(F)F)cc3)ccc2O[C@@H]1CN(C)C(=O)NC1CCCCC1 | 101 | n | n | n | n | n
CC#C[C@@H](CC)c1ccc2ccn(C)c2c1 | 58 | n | n | n | n | n
O=C(O)COc1ccc2c3c(c(=O)oc2c1)CCC3 | x | x | x | 116.7 | x | n
O=c1c2ccccc2c(/C=N/c2n[nH]c(CCCO)n2)c(O)n1-c1ccccc1Cl | n | n | n | x | 43 | x
Cc1cc(C)nc(N/N=C/c2ccccc2OCc2ccccc2)n1 | 79 | x | n | n | n | n
CN1[C@@H]2CN(C(=O)C3CCOCC3)c3ccccc3[C@@H]2[C@@H]1CO | 39.6 | n | n | n | n | n
COc1ccc(S(=O)(=O)Nc2ccc3c(c2)CC(=O)N([C@@H](C)CO)C[C@H](C)[C@@H](CN(C)S(C)(=O)=O)O3)cc1 | n | n | n | n | n | n
O=C(C1CCC1)N1C[C@@H]2[C@H](c3ccccc31)[C@H](CO)N2C(=O)Cc1ccccn1 | x | n | n | n | n | n
C[C@@H]1CN([C@@H](C)CO)C(=O)c2cc(NS(=O)(=O)c3ccccc3)ccc2O[C@@H](C)CCCCO[C@@H]1CN(C)C(=O)c1ccncc1 | n | n | n | x | n | n
O=C1NC[C@H](c2ccccc2)OC(=O)[C@@H](Cc2ccc(F)cc2)CC/C=C/C[C@@H]1CC(=O)N(CCO)Cc1ccccc1 | 47 | n | n | n | n | n
